{"source": "ChEMBL document CHEMBL5724801", "about": "“EUbOPEN Chemogenomics Library - Multiplex” (2024)", "system": "HEK-293T", "experiment": "Multiplex assay against HEK293T", "assay_type": "toxicity, cell-based", "details": "human", "summary_of_the_method": "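Per cents of healthy-nucleus cells form the tubulin, mitochondrial-mass and membrane-permeability phenotype values. Live cells were stained at seeding with Hoechst33342, BioTracker Green Microtubule Cytoskeleton Dye, MitoTracker Red and Annexin V Alexa Fluor 680. After compound addition they were imaged on a CQ1 microscope at 37°C and 5% CO2, and CellPathfinder machine-learning gating split them into Hoechst high-intensity objects or normal cells, normal cells into healthy, pyknosed or fragmented nuclei, and pyknosed cells into mitotic or apoptotic.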", "key": {"[1]": {"details": "12 h, 1 µM, compound concentration 1 uM"}, "[2]": {"details": "12 h, 10 µM, compound concentration 10 uM"}, "[3]": {"details": "24 h, 1 µM, compound concentration 1 uM"}, "[4]": {"details": "24 h, 10 µM, compound concentration 10 uM"}, "[5]": {"details": "48 h, 1 µM, compound concentration 1 uM"}, "[6]": {"details": "48 h, 10 µM, compound concentration 10 uM"}}, "note": "Several values for one entry are separate records, joined by “and”; a condition that tells them apart may be missing. Equal entries are not always repeated."}
{"smiles": "COCCNc1nc2ccc(C#CC3(O)CCCCC3)cc2n1-c1ccnc(N)n1", "values": [{"measurement": "Population Apoptotic (%)", "setting": "[1]", "result": "9.87% and 12.26%"}, {"measurement": "Population Fragmented Nuclei (%)", "setting": "[1]", "result": "1.33% and 5.34%"}, {"measurement": "Population Hoechst High Intensity Objects (%)", "setting": "[1]", "result": 0, "unit": "%"}, {"measurement": "Population Membrane Permeable-Phenotype (%)", "setting": "[1]", "result": "1.82% and 0%"}, {"measurement": "Population Mitotic Cells (%)", "setting": "[1]", "result": "90.13% and 87.74%"}, {"measurement": "Population Normal (%)", "setting": "[1]", "result": 100, "unit": "%"}, {"measurement": "Population Pyknosed Nuclei (%)", "setting": "[1]", "result": "40.32% and 80.92%"}, {"measurement": "Total Cell Count", "setting": "[1]", "result": "377 and 131"}, {"measurement": "Population Apoptotic (%)", "setting": "[2]", "result": "17.15% and 7.53%"}, {"measurement": "Population Fragmented Nuclei (%)", "setting": "[2]", "result": "0.29% and 2.41%"}, {"measurement": "Population Hoechst High Intensity Objects (%)", "setting": "[2]", "result": 0, "unit": "%"}, {"measurement": "Population Membrane Permeable-Phenotype (%)", "setting": "[2]", "result": 0, "unit": "%"}, {"measurement": "Population Mitotic Cells (%)", "setting": "[2]", "result": "82.85% and 92.47%"}, {"measurement": "Population Normal (%)", "setting": "[2]", "result": 100, "unit": "%"}, {"measurement": "Population Pyknosed Nuclei (%)", "setting": "[2]", "result": "68.29% and 87.95%"}, {"measurement": "Population Tubulin-Different-Phenotype (%)", "setting": "[2]", "result": "29.09% and 56.25%"}, {"measurement": "Total Cell Count", "setting": "[2]", "result": "350 and 166"}, {"measurement": "Population Apoptotic (%)", "setting": "[3]", "result": "11.24% and 8.33%"}, {"measurement": "Population Fragmented Nuclei (%)", "setting": "[3]", "result": "1.68% and 2.99%"}, {"measurement": "Population Healthy Nuclei (%)", "setting": "[3]", "result": "69.92% and 32.34%"}, {"measurement": "Population Hoechst High Intensity Objects (%)", "setting": "[3]", "result": "0% and 0.6%"}, {"measurement": "Population Membrane Permeable-Phenotype (%)", "setting": "[3]", "result": "2.88% and 1.85%"}, {"measurement": "Population Mitochondria Different-Phenotype (%)", "setting": "[3]", "result": "12.5% and 16.67%"}, {"measurement": "Population Mitotic Cells (%)", "setting": "[3]", "result": "88.76% and 91.67%"}, {"measurement": "Population Normal (%)", "setting": "[3]", "result": "100% and 99.4%"}, {"measurement": "Population Pyknosed Nuclei (%)", "setting": "[3]", "result": "28.4% and 64.67%"}, {"measurement": "Population Tubulin-Different-Phenotype (%)", "setting": "[3]", "result": "6.49% and 5.56%"}, {"measurement": "Population Apoptotic (%)", "setting": "[4]", "result": "30% and 31.16%"}, {"measurement": "Population Fragmented Nuclei (%)", "setting": "[4]", "result": "0.22% and 1.23%"}, {"measurement": "Population Hoechst High Intensity Objects (%)", "setting": "[4]", "result": "0.22% and 0%"}, {"measurement": "Population Membrane Permeable-Phenotype (%)", "setting": "[4]", "result": "1% and 0%"}, {"measurement": "Population Mitochondria Different-Phenotype (%)", "setting": "[4]", "result": "22.89% and 17.39%"}, {"measurement": "Population Mitotic Cells (%)", "setting": "[4]", "result": "70% and 68.84%"}, {"measurement": "Population Normal (%)", "setting": "[4]", "result": "99.78% and 100%"}, {"measurement": "Population Pyknosed Nuclei (%)", "setting": "[4]", "result": "55.31% and 84.66%"}, {"measurement": "Population Tubulin-Different-Phenotype (%)", "setting": "[4]", "result": "37.81% and 21.74%"}, {"measurement": "Total Cell Count", "setting": "[4]", "result": "453 and 163"}, {"measurement": "Population Apoptotic (%)", "setting": "[5]", "result": "6.04% and 14.1%"}, {"measurement": "Population Fragmented Nuclei (%)", "setting": "[5]", "result": "1.77% and 1.97%"}, {"measurement": "Population Healthy Nuclei (%)", "setting": "[5]", "result": "86.69% and 67.32%"}, {"measurement": "Population Hoechst High Intensity Objects (%)", "setting": "[5]", "result": "0.06% and 0%"}, {"measurement": "Population Membrane Permeable-Phenotype (%)", "setting": "[5]", "result": "6.87% and 2.34%"}, {"measurement": "Population Mitochondria Different-Phenotype (%)", "setting": "[5]", "result": "9.94% and 24.56%"}, {"measurement": "Population Mitotic Cells (%)", "setting": "[5]", "result": "93.96% and 85.9%"}, {"measurement": "Population Normal (%)", "setting": "[5]", "result": "99.94% and 100%"}, {"measurement": "Population Pyknosed Nuclei (%)", "setting": "[5]", "result": "11.53% and 30.71%"}, {"measurement": "Population Apoptotic (%)", "setting": "[6]", "result": "18.78% and 26.09%"}, {"measurement": "Population Fragmented Nuclei (%)", "setting": "[6]", "result": "0.76% and 2.91%"}, {"measurement": "Population Healthy Nuclei (%)", "setting": "[6]", "result": "68.15% and 30.1%"}, {"measurement": "Population Hoechst High Intensity Objects (%)", "setting": "[6]", "result": "0.25% and 0%"}, {"measurement": "Population Membrane Permeable-Phenotype (%)", "setting": "[6]", "result": "2.79% and 1.61%"}, {"measurement": "Population Mitochondria Different-Phenotype (%)", "setting": "[6]", "result": "59.96% and 58.06%"}, {"measurement": "Population Mitotic Cells (%)", "setting": "[6]", "result": "81.22% and 73.91%"}, {"measurement": "Population Normal (%)", "setting": "[6]", "result": "99.75% and 100%"}, {"measurement": "Population Pyknosed Nuclei (%)", "setting": "[6]", "result": "31.09% and 66.99%"}]}
